Test results: ChEMBL document CHEMBL1255510, “Discovery of a class of calcium sensing receptor positive allosteric modulators; 1-(benzothiazol-2-yl)-1-phenylethanols” (Bioorg Med Chem Lett, 2010)
Structures can show the parent of a compound that is named as a salt. Calls of active or inactive are those of the source. No cut-off for these calls is given here.

Legend:
[1] = target: T1, Extracellular calcium-sensing receptor (Homo sapiens) (UniProt P41180); assay: Positive allosteric modulation of calcium sensing receptor at 10 nM by cell based assay relative to control; assay type: functional
T1 sequence (whole entry): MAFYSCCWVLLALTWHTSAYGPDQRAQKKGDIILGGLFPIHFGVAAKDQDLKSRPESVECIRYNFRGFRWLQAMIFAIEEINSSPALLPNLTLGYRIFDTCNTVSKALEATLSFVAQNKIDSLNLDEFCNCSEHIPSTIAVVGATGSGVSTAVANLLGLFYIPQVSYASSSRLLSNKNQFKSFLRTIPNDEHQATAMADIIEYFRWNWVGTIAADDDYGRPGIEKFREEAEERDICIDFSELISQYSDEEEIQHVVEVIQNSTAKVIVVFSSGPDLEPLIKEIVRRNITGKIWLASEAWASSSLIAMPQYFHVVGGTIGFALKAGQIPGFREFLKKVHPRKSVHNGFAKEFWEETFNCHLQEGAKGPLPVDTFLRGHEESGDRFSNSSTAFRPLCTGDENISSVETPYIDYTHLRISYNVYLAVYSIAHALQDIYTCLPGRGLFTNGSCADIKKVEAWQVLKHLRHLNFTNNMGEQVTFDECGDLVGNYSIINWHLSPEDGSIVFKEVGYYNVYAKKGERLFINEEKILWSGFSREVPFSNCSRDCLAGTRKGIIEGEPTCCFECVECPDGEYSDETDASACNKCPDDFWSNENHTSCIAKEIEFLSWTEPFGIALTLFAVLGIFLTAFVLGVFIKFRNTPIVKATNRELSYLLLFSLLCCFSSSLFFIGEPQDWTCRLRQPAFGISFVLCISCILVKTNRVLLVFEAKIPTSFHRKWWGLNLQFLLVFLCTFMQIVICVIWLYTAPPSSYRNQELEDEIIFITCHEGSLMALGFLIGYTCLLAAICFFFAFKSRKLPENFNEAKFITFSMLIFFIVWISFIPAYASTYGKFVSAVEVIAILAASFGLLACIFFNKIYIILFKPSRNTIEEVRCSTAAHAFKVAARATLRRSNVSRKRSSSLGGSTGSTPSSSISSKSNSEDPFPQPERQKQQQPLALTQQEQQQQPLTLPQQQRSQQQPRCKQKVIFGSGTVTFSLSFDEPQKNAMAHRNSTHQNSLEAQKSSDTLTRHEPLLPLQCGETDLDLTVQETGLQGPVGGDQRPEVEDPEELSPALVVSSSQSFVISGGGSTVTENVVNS

[2] = target: T1, Extracellular calcium-sensing receptor (Homo sapiens); assay: Positive allosteric modulation of calcium sensing receptor at 10 nM by cell based assay; assay type: functional
[3] = target: T2, Extracellular calcium-sensing receptor (Homo sapiens, UniProt P41180); assay: Positive allosteric modulation of calcium sensing receptor by cell based assay; assay type: functional
T2 sequence (P41180 whole entry): T1 sequence (whole entry)
In short: (§1)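 R-SAT cell-based functional assay; cells kept in DMEM with 0.8 mM MgCl2 and 1.6 mM CaCl2 to raise sensitivity. Means of at least three independent experiments, standard deviation reported.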

[4] = target: T1, Extracellular calcium-sensing receptor (Homo sapiens); assay: Positive allosteric modulation of calcium sensing receptor by cell based assay relative to control; assay type: functional; in short: as §1
[5] = target: T1, Extracellular calcium-sensing receptor (Homo sapiens); assay: Positive allosteric modulation of calcium sensing receptor by phosphatidyl inositol hydrolysis assay; assay type: functional
[6] = Intrinsic clearance in human liver microsomes; assay type: ADME, Microsome
[7] = tested on: Rattus norvegicus; assay: Reduction of parathyroid hormone level in Sprague-Dawley rat at up to 10 mg/kg, sc after 1 hr by ELISA; assay type: functional, organism-based; parameters: dose 10 mg/kg
In short: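 Male Sprague–Dawley rats dosed subcutaneously; blood sampled 1 h post-dose and plasma PTH measured by ELISA.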

[8] = species on record: Homo sapiens; assay: Activation of human GABAB receptor
[9] = target: T3, Parathyroid hormone/parathyroid hormone-related peptide receptor (Homo sapiens) (UniProt Q03431); assay: Activation of human PTH1 receptor
T3 sequence (whole entry): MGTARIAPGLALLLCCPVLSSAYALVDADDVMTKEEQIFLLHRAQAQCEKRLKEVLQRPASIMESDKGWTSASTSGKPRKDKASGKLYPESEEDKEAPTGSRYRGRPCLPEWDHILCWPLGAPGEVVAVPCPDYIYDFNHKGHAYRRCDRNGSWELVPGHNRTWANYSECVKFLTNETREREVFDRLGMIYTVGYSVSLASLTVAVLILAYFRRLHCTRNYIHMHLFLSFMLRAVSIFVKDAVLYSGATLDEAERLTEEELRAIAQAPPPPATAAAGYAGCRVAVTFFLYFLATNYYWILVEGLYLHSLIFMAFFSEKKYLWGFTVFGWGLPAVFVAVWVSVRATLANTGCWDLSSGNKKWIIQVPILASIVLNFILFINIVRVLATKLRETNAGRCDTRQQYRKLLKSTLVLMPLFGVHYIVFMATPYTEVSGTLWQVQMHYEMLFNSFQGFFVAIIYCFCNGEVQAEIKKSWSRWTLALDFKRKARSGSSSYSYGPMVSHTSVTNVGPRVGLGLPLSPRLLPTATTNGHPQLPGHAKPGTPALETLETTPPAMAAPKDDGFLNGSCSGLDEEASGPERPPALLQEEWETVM

Row | EC50 [3] | Efficacy [4] | SMILES | other results
1 |  |  | C=C(c1nc2ccccc2s1)c1ccc(C)cc1C | Activity [1]: inactive; Activity [2]: inactive
2 | 100 nM | 62% | CC(O)(c1ccc(Cl)c(Cl)c1)c1nc2ccccc2s1 (stereo not given) | 
3 | 2510 nM | 88% | Cc1ccc(C(C)c2nc3ccccc3s2)c(C)c1 (stereo not given) | 
4 | 200 nM | 76% | Cc1ccc(C(O)(c2nc3ccccc3s2)C2CC2)c(C)c1 (stereo not given) | 
5 | 79.4 nM | 79% | Cc1ccc([C@@](C)(O)c2nc3ccccc3s2)c(C)c1 | Activity [5]: Active
6 | 10 nM | 83% | Cc1ccc([C@](C)(O)c2nc3ccccc3s2)c(C)c1 | Activity [5]: Active
7 | 631 nM | 53% | CC(O)(c1ccc2ccccc2c1)c1nc2ccccc2s1 (stereo not given) | 
8 |  |  | OC(c1ccccc1)(c1ccc(Cl)c(Cl)c1)c1nc2ccccc2s1 (stereo not given) | Activity [1]: inactive; Activity [2]: inactive
9 | 398 nM | 68% | CC(O)(c1ccc(Cl)cc1)c1nc2ccccc2s1 (stereo not given) | microsomal CLint [6]: > 200 µL/min/mg
10 | 100 nM | 82% | CC(O)(c1nc2ccccc2s1)c1ccc(Cl)cc1Cl (stereo not given) | microsomal CLint [6]: 66 µL/min/mg
11 | 316 nM | 81% | Cc1cc(C)c2c(c1)C(O)(c1nc3ccccc3s1)CCC2 (stereo not given) | 
12 | 251 nM | 72% | Cc1ccccc1C(C)(O)c1nc2ccccc2s1 (stereo not given) | 
13 | 158 nM | 62% | Cc1cc(C(C)(O)c2nc3ccccc3s2)ccc1F (stereo not given) | 
14 | 25.1 nM | 91% | Cc1ccc(C(C)(O)c2nc3ccccc3s2)c(C)c1 (stereo not given) | Activity [5]: Active; microsomal CLint [6]: 396 µL/min/mg; Activity [7]: Active; Activity [8]: inactive; Activity [9]: inactive
15 | 3980 nM | 26% | COc1ccccc1C(C)(O)c1nc2ccccc2s1 (stereo not given) | 
16 | 20 nM | 115% | C[C@@H](NCCCc1cccc(C(F)(F)F)c1)c1cccc2ccccc12 [CINACALCET HYDROCHLORIDE] | 
17 |  |  | Cc1ccc(C(O)c2nc3ccccc3s2)c(C)c1 (stereo not given) | Activity [1]: inactive; Activity [2]: inactive
18 | 31.6 nM | 94% | Cc1cc(Cl)ccc1C(C)(O)c1nc2ccccc2s1 (stereo not given) | 
